Measured values taken from ChEMBL document CHEMBL1127308, “Inhibition of human neutrophil elastase with peptidyl electrophilic ketones. 2. Orally active PG-Val-Pro-Val pentafluoroethyl ketones” (J Med Chem, 1994).
pKi: −log10 of the molar value. Calls of active or inactive are those of the source. The calls are words filed in the database; no cut-off is given here.

What was measured:
Rattus norvegicus [1] = experiment: In vivo inhibitory activity against HNE-induced pulmonary hemorrhage was determined in rats after oral administration of 100 mg/kg; assay type: functional
In short: (§1)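 Rats were dosed orally 45 min before intratracheal instillation of 100 μg HNE. After 1 h, lungs were lavaged with saline, and BAL hemoglobin was measured spectrophotometrically (536–546 nm) against a Hgb standard curve. Percent inhibition was calculated versus vehicle-treated controls, 5–10 rats per group, as mean ± SEM, with one-way ANOVA and Dunnett's test (p ≤ 0.05).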

[2] = Inhibition of HNE-induced pulmonary hemorrhage when the compound was administered before 30 or 45 min at the dose of 50 mg/kg; Not orally active; assay type: functional, organism-based; set-up: dose 50 mg/kg
Neutrophil elastase [3] = target: T1, Neutrophil elastase (Homo sapiens, UniProt P08246); experiment: In vitro inhibitory activity against human neutrophil elastase was determined at a dose of 100 mg/kg; assay type: organism-based; set-up: dose 100 mg/kg
T1 sequence (P08246 whole entry): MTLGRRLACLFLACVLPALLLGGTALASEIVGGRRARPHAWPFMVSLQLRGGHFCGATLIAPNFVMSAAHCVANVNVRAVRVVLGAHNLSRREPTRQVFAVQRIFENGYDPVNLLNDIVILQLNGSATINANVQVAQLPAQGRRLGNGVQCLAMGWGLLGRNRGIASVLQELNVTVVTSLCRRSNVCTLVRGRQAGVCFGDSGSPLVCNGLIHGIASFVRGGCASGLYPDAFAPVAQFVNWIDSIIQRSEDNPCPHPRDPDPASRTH

Rattus norvegicus [4] = experiment: In vivo inhibitory activity against HNE-induced pulmonary hemorrhage was determined in rats after oral administration of 50 mg/kg; assay type: functional; in short: as §1
[5] = Inhibition of HNE-induced pulmonary hemorrhage when the compound was administered before 30 or 45 min at the dose of 50 mg/kg; orally active; assay type: functional, organism-based; set-up: dose 50 mg/kg
Neutrophil elastase [6] = target: T1, Neutrophil elastase; experiment: In vitro inhibitory activity against human neutrophil elastase
In short: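 HNE was partially purified from human purulent sputum and assayed with MeO-Suc-Ala-Ala-Pro-Val-p-nitroanilide; the assay contained 10% v/v DMSO. Ki was found either from a double-reciprocal plot (four substrate × three inhibitor concentrations) or, assuming competitive inhibition, from three inhibitor concentrations at 0.2 mM substrate (≈Km) using v0/vi = 1 + [I]/Ki,app and Ki = Ki,app/(1 + [S]/Km). Inhibitor was 5–100-fold over enzyme, with no hydration correction.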

Neutrophil elastase [7] = target: T1, Neutrophil elastase; experiment: In vitro inhibitory activity against human neutrophil elastase […]; set-up: dose 50 mg/kg
Cricetinae gen. sp. = experiment: In vivo inhibitory activity against HNE-induced pulmonary hemorrhage was determined in hamsters after oral administration of 25 mg/kg; assay type: functional
In short: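 Hamsters were dosed orally 30 min (one case 15 min) before intratracheal instillation of 20 or 10 μg HNE. After 1 h, lungs were lavaged with saline, and BAL hemoglobin was read at 536–546 nm against a Hgb standard curve. Inhibition was calculated versus vehicle controls, 6–19 hamsters per group, as mean ± SEM, with ANOVA and Dunnett's test (p ≤ 0.05).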

Neutrophil elastase [8] = target: T1, Neutrophil elastase; experiment: In vitro inhibitory activity against human neutrophil elastase was determined at a dose of 45 mg/kg; assay type: organism-based; set-up: dose 45 mg/kg
[9] = Inhibition of HNE-induced pulmonary hemorrhage when the compound was administered before 30 or 45 min at the dose of 50 mg/kg; not orally active; assay type: functional, organism-based; set-up: dose 50 mg/kg
Rattus norvegicus [10] = experiment: In vivo inhibitory activity against HNE-induced pulmonary hemorrhage was determined in rats after oral administration of 45 mg/kg; assay type: functional; in short: as §1
[11] = Half life determined from epimerization data at 25 degree C in buffered saline
Cathepsin B (Bos taurus) = Cathepsin B (Bos taurus) (UniProt P07688); experiment: Tested for the ability to inhibit bovine liver cathepsin B at 0.5 mM
[12] = target: T2, Neprilysin (Rattus norvegicus) (UniProt P07861); experiment: Tested for the ability to inhibit rat kidney enkephalinase at 0.5 mM
T2 sequence (whole entry): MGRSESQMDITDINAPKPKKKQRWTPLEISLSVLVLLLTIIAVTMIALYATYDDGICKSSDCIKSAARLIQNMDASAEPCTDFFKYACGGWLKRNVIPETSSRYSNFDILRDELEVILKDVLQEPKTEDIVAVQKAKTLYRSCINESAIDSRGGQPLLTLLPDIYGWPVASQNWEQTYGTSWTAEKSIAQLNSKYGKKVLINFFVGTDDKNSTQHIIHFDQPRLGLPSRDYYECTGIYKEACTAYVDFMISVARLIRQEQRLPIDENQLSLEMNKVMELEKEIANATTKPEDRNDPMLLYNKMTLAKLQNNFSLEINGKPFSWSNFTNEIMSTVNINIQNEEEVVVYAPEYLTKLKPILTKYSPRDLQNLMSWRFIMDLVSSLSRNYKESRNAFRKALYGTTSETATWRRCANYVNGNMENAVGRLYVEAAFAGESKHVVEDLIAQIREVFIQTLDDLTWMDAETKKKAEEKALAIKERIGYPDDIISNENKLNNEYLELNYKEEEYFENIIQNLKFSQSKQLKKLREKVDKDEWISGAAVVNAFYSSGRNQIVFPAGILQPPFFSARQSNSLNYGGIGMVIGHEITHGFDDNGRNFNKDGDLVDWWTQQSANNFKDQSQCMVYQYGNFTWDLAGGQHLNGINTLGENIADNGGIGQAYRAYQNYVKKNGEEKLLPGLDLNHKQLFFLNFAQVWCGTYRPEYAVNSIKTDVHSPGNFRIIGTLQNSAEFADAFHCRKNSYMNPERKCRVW

[13] = Half life determined from epimerization data at 37 degree C in human blood serum 3; assay type: ADME, organism-based, Plasma
In short: (§2)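 The L-L-L or L-L-D diastereomer was held at 37 °C in human blood serum (three individual donors) or human plasma, with a sealed D2O capillary inserted into the NMR tube for lock. Epimerization was followed by 19F NMR spectra, and the half-life was taken from these spectra.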

[14] = Half life determined from epimerization data at 37 degree C in human blood plasma; assay type: ADME, organism-based; in short: as §2
[15] = Half life determined from epimerization data at 37 degree C in human blood serum 2; assay type: ADME, organism-based, Plasma; in short: as §2
Pepsin A (Sus scrofa) = Pepsin A (Sus scrofa) (UniProt P00791); experiment: Tested for the ability to inhibit pepsin at 0.2 mM
[16] = Half life determined from epimerization data at 25 degree C in Tween 20 (81 mM); details: Tween 20 solution (81 mM)
Prothrombin (Bos taurus) = Prothrombin (Bos taurus) (UniProt P00735); experiment: Tested for the ability to inhibit bovine thrombin at 0.5 mM
[17] = target: T3, Cathepsin G (Homo sapiens) (UniProt P08311); experiment: Tested for the ability to inhibit human neutrophil cathepsin G at 0.5 mM
T3 sequence (whole entry): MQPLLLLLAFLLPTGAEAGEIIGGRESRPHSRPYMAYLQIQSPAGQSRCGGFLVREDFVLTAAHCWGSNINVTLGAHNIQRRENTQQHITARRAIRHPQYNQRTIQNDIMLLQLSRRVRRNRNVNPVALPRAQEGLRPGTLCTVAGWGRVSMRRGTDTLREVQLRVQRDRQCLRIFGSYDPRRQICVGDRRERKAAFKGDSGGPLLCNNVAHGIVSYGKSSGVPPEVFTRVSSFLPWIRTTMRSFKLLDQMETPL

Neutrophil elastase [18] = target: T1, Neutrophil elastase; experiment: In vitro inhibitory activity against human neutrophil elastase was determined at a dose of 25 mg/kg; assay type: organism-based; set-up: dose 25 mg/kg
Rattus norvegicus [19] = experiment: In vivo inhibitory activity against HNE-induced pulmonary hemorrhage was determined in rats after oral administration of 25 mg/kg; assay type: functional; in short: as §1

Sequence of Pepsin A (Sus scrofa) (P00791 60-385 limits assumed): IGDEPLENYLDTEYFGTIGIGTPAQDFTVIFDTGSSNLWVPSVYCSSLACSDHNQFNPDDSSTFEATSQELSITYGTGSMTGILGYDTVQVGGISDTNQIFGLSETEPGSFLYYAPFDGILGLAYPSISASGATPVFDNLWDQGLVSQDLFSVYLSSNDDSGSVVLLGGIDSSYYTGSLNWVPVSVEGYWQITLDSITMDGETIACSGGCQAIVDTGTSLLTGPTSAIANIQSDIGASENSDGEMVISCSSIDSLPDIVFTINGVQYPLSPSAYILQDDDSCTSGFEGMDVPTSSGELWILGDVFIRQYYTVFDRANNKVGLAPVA

| SMILES | Oral activity [2] | inhibition in vivo at 50 mg/kg (Rattus norvegicus [4]) | Oral activity [5] | pKi (Neutrophil elastase [7]) | inhibition in vivo at 25 mg/kg (Cricetinae gen. sp.) | other results |
| --- | --- | --- | --- | --- | --- | --- |
| CC(C)C(NC(=O)[C@@H]1CCCN1C(=O)[C@@H](NC(=O)c1ccc(C(=O)NS(=O)(=O)c2ccc(Cl)cc2)cc1)C(C)C)C(=O)C(F)(F)C(F)(F)F (some centres undefined) | inactive |  |  |  |  | inhibition in vivo at 100 mg/kg (Rattus norvegicus [1]): -30%; pKi (Neutrophil elastase [3]): 8.15 |
| CC(C)[C@H](NC(=O)N(C)C)C(=O)N1CCC[C@H]1C(=O)N[C@H](C(=O)C(F)(F)C(F)(F)F)C(C)C |  | 70% | Active |  |  | pKi (Neutrophil elastase [6]): 6.58 |
| CC(C)C(NC(=O)[C@@H]1CCCN1C(=O)[C@@H](NC(=O)C1CCOCC1)C(C)C)C(=O)C(F)(F)C(F)(F)F (some centres undefined) |  | 71% | Active | 7.23 |  |  |
| CC(C)C(NC(=O)[C@@H]1CCCN1C(=O)[C@@H](NC(=O)N1CCOCC1)C(C)C)C(=O)C(F)(F)C(F)(F)F (some centres undefined) |  | 69% | Active | 6.77 | 69% |  |
| CC(C)[C@H](NC(=O)c1ccco1)C(=O)N1CCC[C@H]1C(=O)N[C@H](C(=O)C(F)(F)C(F)(F)F)C(C)C |  |  |  |  |  | pKi (Neutrophil elastase [8]): 6.72; Oral activity [9]: inactive; inhibition in vivo at 45 mg/kg (Rattus norvegicus [10]): 44% |
| CC(C)C(NC(=O)[C@@H]1CCCN1C(=O)[C@@H](NC(=O)CCc1cccnc1)C(C)C)C(=O)C(F)(F)C(F)(F)F (some centres undefined) |  |  | Active |  | 67% |  |
| CC(C)C(NC(=O)[C@@H]1CCCN1C(=O)[C@@H](NC(=O)c1ccc(C(=O)N2CCOCC2)nc1)C(C)C)C(=O)C(F)(F)C(F)(F)F (some centres undefined) |  |  |  |  | 61% |  |
| CC(C)C(NC(=O)[C@@H]1CCCN1C(=O)[C@@H](NC(=O)C(C(=O)N1CCOCC1)C(C)C)C(C)C)C(=O)C(F)(F)C(F)(F)F (some centres undefined) |  |  | Active |  | 70% |  |
| CC(C)[C@H](NC(=O)CN1CCOCC1)C(=O)N1CCC[C@H]1C(=O)N[C@H](C(=O)C(F)(F)C(F)(F)F)C(C)C |  | 77% | Active | 7.22 |  |  |
| CC(C)C(NC(=O)[C@@H]1CCCN1C(=O)[C@@H](NC(=O)c1ccc(C(=O)N2CCOCC2)cc1)C(C)C)C(=O)C(F)(F)C(F)(F)F (some centres undefined) |  | 69% | Active | 7.60 | 74% | half-life [11]: > 200 h; inhibition (Cathepsin B (Bos taurus)): < 5%; inhibition [12]: < 5%; half-life [13]: 30 min; half-life [14]: 30 min; half-life [15]: 30 min; inhibition (Pepsin A (Sus scrofa)): 40%; half-life [16]: 70 min; inhibition (Prothrombin (Bos taurus)): < 5%; inhibition [17]: 15% |
| CC(C)C(NC(=O)[C@@H]1CCCN1C(=O)[C@@H](NC(=O)c1ccc(C(=O)O)cc1)C(C)C)C(=O)C(F)(F)C(F)(F)F (some centres undefined) | inactive |  |  |  | -3% |  |
| CC(C)C(NC(=O)[C@@H]1CCCN1C(=O)[C@@H](NC(=O)CC(=O)N1CCOCC1)C(C)C)C(=O)C(F)(F)C(F)(F)F (some centres undefined) |  |  |  |  |  | pKi (Neutrophil elastase [18]): 7.15; inhibition in vivo at 25 mg/kg (Rattus norvegicus [19]): 41% |
| CC(C)C(NC(=O)[C@@H]1CCCN1C(=O)[C@@H](NC(=O)c1ccc(C(=O)N2CCN(C(=O)N3CCOCC3)CC2)cc1)C(C)C)C(=O)C(F)(F)C(F)(F)F (some centres undefined) | inactive |  |  |  | 31% |  |
| CC(C)C(NC(=O)[C@@H]1CCCN1C(=O)[C@@H](NC(=O)c1ccc(NC(=O)N2CCOCC2)cc1)C(C)C)C(=O)C(F)(F)C(F)(F)F (some centres undefined) | inactive | 26% |  | 7.37 |  |  |
| CC(C)C(NC(=O)[C@@H]1CCCN1C(=O)[C@@H](NC(=O)c1ccc(S(=O)(=O)N2CCOCC2)cc1)C(C)C)C(=O)C(F)(F)C(F)(F)F (some centres undefined) | inactive |  |  |  | 30% |  |
